From publication PMC12495087 (ESMO Open, 2025)
pKd: −log10 of the molar value.

Columns and labels:
[1] = system: advanced solid tumors with RET gene alteration; experiment: phase I study: tumor response per RECIST v.1.1, evaluable analysis set; assay type: in vivo, human
Procedure, shortened: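 Investigator assessed response by RECIST v1.1. Drug was taken orally once daily in 28-day cycles, 10–150 mg in part A escalation and 75 mg in part B expansion, until progression. ORR and DCR summarised with two-sided 95% exact CIs. Duration of response and other time-to-event endpoints estimated by Kaplan–Meier.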

[2] = system: RET-fusion-positive NSCLC; experiment: phase I study: tumor response per RECIST v.1.1, NSCLC; assay type: in vivo, human
RET-mutant MTC = experiment: phase I study: tumor response per RECIST v.1.1, MTC; assay type: in vivo, human
[3] = system: tumors with cfDNA-detected RET alterations; experiment: clinical outcome by cfDNA RET alteration; assay type: in vivo, human
Procedure, shortened: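 Adults with advanced RET-altered solid tumours took oral drug once daily in 28-day cycles (10–150 mg dose escalation; expansion at recommended phase II dose). RET status came from plasma cfDNA drawn at screening (within 28 days pre-dose), cycle 1 day 15 (±2 days) and cycle 2 day 1. Investigator assessed response by RECIST v1.1 in patients with evaluable response and tumour-size change. ORR/DCR given with two-sided 95% exact CIs.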

[4] = system: tumors with local RET results; experiment: clinical outcome by local RET result; assay type: in vivo, human
Procedure, shortened: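 RET alteration was confirmed locally by DNA- or RNA-based assays of tumour tissue or blood. Patients took oral drug once daily in 28-day cycles (10–150 mg escalation; expansion at recommended phase II dose). Investigator assessed response by RECIST v1.1 in patients with evaluable overall response and percent tumour-size change from baseline. ORR and DCR summarised with two-sided 95% exact CIs.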

RET = settings: read-out: kd, potency against RET; cited from earlier work
[5] = system: vascular endothelial growth factor receptor 2; settings: cited from earlier work
RET G810 = settings: cited from earlier work
[6] = 58 patients with cfDNA RET alterations
[7] = cfDNA RET alteration total, n = 58

For `COc1cc2cc(-c3ccc(CC(=O)Nc4cc(C(C)(C)C(F)(F)F)no4)cn3)cnc2cc1OC` [BOS172738], the “objective DCR (ODCR)” value ([1]; 100 mg dose, part A) was 93%, the “median time to response” value ([1]; all confirmed responders) was 1.79 months and the “reduction in brain target lesions” value ([1]; one patient with brain metastases, first post-baseline scan) was 43%. The “median PFS” value ([1]; overall, evaluable analysis set) was 7.16 months, the “BOR: CR” value ([1]; parts A and B total, N=101) was “No patients” and the intracranial activity ([1]; patients with brain metastases) was “intracranial activity was also observed”. The “median PFS” value ([2]; NSCLC) was 6.18 months, the “median DoR” value ([2]; confirmed responders with NSCLC) was 10.17 months and the “median PFS” value (RET-mutant MTC; MTC) was 12.75 months. For the same molecule, the “median DoR” value (RET-mutant MTC; confirmed responders with MTC) was 19.15 months, the “partial responses as best response” value [3, 6] was 29% and the “progressive disease as best response” value [3, 6] was 28%. For the same molecule, the “stable disease as best response” value [3, 6] was 43%, the “BOR: PD” value [3, 7] was 16 (28) n (%) and the “BOR: PR” value [3, 7] was 17 (29) n (%). The “BOR: SD” value [3, 7] was 25 (43) n (%), the “DCR (PR + SD)” value [3, 7] was 42 (72) n (%) and the ORR [3, 7] was 17 (29) n (%). The “BOR: PD” value ([3]; cfDNA RET fusions + SNV, n = 2) was 1 (50) n (%), the “BOR: PR” value ([3]; cfDNA RET fusions + SNV, n = 2) was 1 (50) n (%) and the “BOR: SD” value ([3]; cfDNA RET fusions + SNV, n = 2) was 0 n (%). The “DCR (PR + SD)” value ([3]; cfDNA RET fusions + SNV, n = 2) was 1 (50) n (%), the ORR ([3]; cfDNA RET fusions + SNV, n = 2) was 1 (50) n (%) and the “BOR: PD” value ([3]; cfDNA RET fusions, n = 37) was 6 (16) n (%). For the same molecule, the “BOR: PR” value ([3]; cfDNA RET fusions, n = 37) was 12 (32) n (%), the “BOR: SD” value ([3]; cfDNA RET fusions, n = 37) was 19 (51) n (%) and the “DCR (PR + SD)” value ([3]; cfDNA RET fusions, n = 37) was 31 (84) n (%). The ORR ([3]; cfDNA RET fusions, n = 37) was 12 (32) n (%), the “BOR: PD” value ([3]; cfDNA SNV, n = 19) was 9 (47) n (%) and the “BOR: PR” value ([3]; cfDNA SNV, n = 19) was 4 (21) n (%). For the same molecule, the “BOR: SD” value ([3]; cfDNA SNV, n = 19) was 6 (32) n (%), the “DCR (PR + SD)” value ([3]; cfDNA SNV, n = 19) was 10 (53) n (%) and the ORR ([3]; cfDNA SNV, n = 19) was 4 (21) n (%). For the same molecule, the “BOR: PD” value ([4]; local Indel, n = 6) was 1 (17) n (%), the “BOR: PR” value ([4]; local Indel, n = 6) was 1 (17) n (%) and the “BOR: SD” value ([4]; local Indel, n = 6) was 4 (67) n (%). The “DCR (PR + SD)” value ([4]; local Indel, n = 6) was 5 (83) n (%), the ORR ([4]; local Indel, n = 6) was 1 (17) n (%) and the “BOR: PD” value ([4]; local RET fusions, n = 57) was 10 (18) n (%). For the same molecule, the “BOR: PR” value ([4]; local RET fusions, n = 57) was 21 (37) n (%), the “BOR: SD” value ([4]; local RET fusions, n = 57) was 26 (46) n (%) and the “DCR (PR + SD)” value ([4]; local RET fusions, n = 57) was 47 (82) n (%). The ORR ([4]; local RET fusions, n = 57) was 21 (37) n (%), the “BOR: PD” value ([4]; local RET total, n = 93) was 20 (22) n (%) and the “BOR: PR” value ([4]; local RET total, n = 93) was 28 (30) n (%). For the same molecule, the “BOR: SD” value ([4]; local RET total, n = 93) was 45 (48) n (%), the “DCR (PR + SD)” value ([4]; local RET total, n = 93) was 73 (78) n (%) and the ORR ([4]; local RET total, n = 93) was 28 (30) n (%). For the same molecule, the “BOR: PD” value ([4]; local SNV, n = 30) was 9 (30) n (%), the “BOR: PR” value ([4]; local SNV, n = 30) was 6 (20) n (%) and the “BOR: SD” value ([4]; local SNV, n = 30) was 15 (50) n (%). For the same molecule, the “DCR (PR + SD)” value ([4]; local SNV, n = 30) was 21 (70) n (%), the ORR ([4]; local SNV, n = 30) was 6 (20) n (%) and the pKd (RET) was no less than 9.00. For the same molecule, the “specificity to RET compared with vascular endothelial growth factor receptor 2” value [5] was greater than 300 fold and the “activity against RET G810 resistance” value (RET G810) was “able to overcome RET G810 resistance”.
